Assay results published in ChEMBL document CHEMBL1140294 (J Med Chem, 2005).

Columns and labels:
Type in all cases: cell-based
[1] = biological target: T1, ATP-dependent translocase ABCB1 (Homo sapiens, UniProt P08183); assay: Reversal of P-gp-mediated multidrug resistance in doxorubicin-resistant human K562 cells assessed as increase in nuclear pirarubicin concentration
[2] = biological target: T1, ATP-dependent translocase ABCB1; assay: Reversal of P-gp-mediated multidrug resistance in doxorubicin-resistant human K562 cells assessed as drug concentration causing half-maximal increase in nuclear pirarubicin concentration; settings: read-out: Activity
[3] = biological target: T1, ATP-dependent translocase ABCB1; assay: Reversal of P-gp-mediated multidrug resistance in human K562 cells assessed as drug concentration causing 40% increase in nuclear pirarubicin concentration
In short: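 Doxorubicin-resistant K 562 cells in exponential phase. Pirarubicin uptake monitored by fluorescence at 590 nm (ex 480 nm) in HEPES buffer (pH 7.25) at 37 °C. The reported value, [I]0.5, is the modulator concentration giving a 40% increase in nuclear pirarubicin concentration (α = 0.4).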

T1 sequence (P08183 whole entry): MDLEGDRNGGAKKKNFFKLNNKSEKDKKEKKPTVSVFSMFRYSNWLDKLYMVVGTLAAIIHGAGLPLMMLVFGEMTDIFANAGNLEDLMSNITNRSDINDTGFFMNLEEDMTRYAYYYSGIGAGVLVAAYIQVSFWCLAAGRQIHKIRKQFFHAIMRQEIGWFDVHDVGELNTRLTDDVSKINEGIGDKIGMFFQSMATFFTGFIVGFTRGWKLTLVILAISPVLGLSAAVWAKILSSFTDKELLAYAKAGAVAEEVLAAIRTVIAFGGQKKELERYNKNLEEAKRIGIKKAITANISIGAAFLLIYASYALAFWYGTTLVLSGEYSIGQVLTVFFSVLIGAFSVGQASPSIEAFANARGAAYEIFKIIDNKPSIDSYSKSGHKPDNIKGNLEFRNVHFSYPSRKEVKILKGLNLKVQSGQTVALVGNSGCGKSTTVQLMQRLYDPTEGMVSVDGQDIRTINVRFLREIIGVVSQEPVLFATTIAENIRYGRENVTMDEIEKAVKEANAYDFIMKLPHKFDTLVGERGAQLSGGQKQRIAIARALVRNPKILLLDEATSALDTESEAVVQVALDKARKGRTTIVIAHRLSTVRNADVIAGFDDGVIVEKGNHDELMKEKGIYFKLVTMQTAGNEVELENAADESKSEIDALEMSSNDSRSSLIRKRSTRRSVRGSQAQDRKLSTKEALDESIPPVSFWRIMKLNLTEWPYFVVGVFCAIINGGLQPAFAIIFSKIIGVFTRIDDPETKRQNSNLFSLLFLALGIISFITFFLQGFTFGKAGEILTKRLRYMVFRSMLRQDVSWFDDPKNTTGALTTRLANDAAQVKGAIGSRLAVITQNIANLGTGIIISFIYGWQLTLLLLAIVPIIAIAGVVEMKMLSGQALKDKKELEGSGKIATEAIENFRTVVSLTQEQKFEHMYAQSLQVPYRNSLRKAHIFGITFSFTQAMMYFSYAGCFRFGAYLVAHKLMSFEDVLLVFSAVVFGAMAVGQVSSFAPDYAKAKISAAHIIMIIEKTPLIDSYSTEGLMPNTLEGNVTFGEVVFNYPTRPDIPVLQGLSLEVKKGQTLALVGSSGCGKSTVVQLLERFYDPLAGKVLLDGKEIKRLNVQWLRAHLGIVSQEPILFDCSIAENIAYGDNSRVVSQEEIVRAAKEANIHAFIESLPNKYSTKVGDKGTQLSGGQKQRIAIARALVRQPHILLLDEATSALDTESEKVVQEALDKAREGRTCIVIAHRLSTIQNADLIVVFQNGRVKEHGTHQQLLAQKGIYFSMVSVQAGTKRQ

SMILES	Alpha max [1]	EC50 [2] [nM]	Activity [3] [µM]
CN(CCCOC(=O)c1c2ccccc2cc2ccccc12)CCN(C)CCCOC(=O)c1c2ccccc2cc2ccccc12	0.5		0.8
COc1ccc(C(C#N)(CCC(=O)OCCCN(C)CCN(C)CCCOC(=O)c2c3ccccc3cc3ccccc23)C(C)C)cc1OC (stereo unspecified)	0.74	400	
COc1ccc(C(C#N)(CCC(=O)OCCCN2CCN(CCCOC(=O)c3c4ccccc4cc4ccccc34)CC2)C(C)C)cc1OC (stereo unspecified)	0.65	620	
COc1cc(/C=C/C(=O)OCCN(C)CCOC(=O)C2c3ccccc3-c3ccccc32)cc(OC)c1OC	0.7	800	
COc1cc(/C=C/C(=O)OCCOCCN(C)CCOCCOC(=O)c2c3ccccc3cc3ccccc23)cc(OC)c1OC	0.84	170	
COc1ccc(C(C#N)(CCC(=O)OCCCNCCCOC(=O)c2c3ccccc3cc3ccccc23)C(C)C)cc1OC (stereo unspecified)	0.9	2100	
COc1cc(/C=C/C(=O)OCCCCCN(C)CCCCCOC(=O)c2c3ccccc3cc3ccccc23)cc(OC)c1OC	0.8	100	
COc1cc(/C=C/C(=O)OCCCCCCCN(C)CCCCCCCOC(=O)c2c3ccccc3cc3ccccc23)cc(OC)c1OC	0.55	150	
COc1cc(/C=C/C(=O)OCCCN(C)CCN(C)CCCOC(=O)C2c3ccccc3-c3ccccc32)cc(OC)c1OC	0.64	570	
COc1cc(/C=C/C(=O)OCCCCCN(C)CCCCCOC(=O)C2c3ccccc3-c3ccccc32)cc(OC)c1OC	0.83	110	
COc1ccc(C(C#N)(CCCN(C)c2c3ccccc3cc3ccccc23)C(C)C)cc1OC (stereo unspecified)	0.7	50	
O=C(OCCCN1CCN(CCCOC(=O)c2c3ccccc3cc3ccccc23)CC1)c1c2ccccc2cc2ccccc12	0.5		2.5
COc1cc(/C=C/C(=O)OCCCCCCN(C)CCCCCCOC(=O)c2c3ccccc3cc3ccccc23)cc(OC)c1OC	0.68	610	
COc1cc(/C=C/C(=O)OCCN(C)CCOC(=O)c2c3ccccc3cc3ccccc23)cc(OC)c1OC	0.84	1000	

The remaining lines, values ahead:

Alpha max [1]	EC50 [2] [nM]	Activity [3] [µM]	SMILES
0.78	1300		COc1cc(/C=C/C(=O)OCCCN(C)CCN(C)CCCOC(=O)c2cc(OC)c(OC)c(OC)c2)cc(OC)c1OC
0.7	190		COc1cc(/C=C/C(=O)OCCCN(C)CCN(C)CCCOC(=O)c2c3ccccc3cc3ccccc23)cc(OC)c1OC
0.8	2600		COc1cc(/C=C/C(=O)OCCCN(C)CCN(C)CCCOC(=O)/C=C/c2cc(OC)c(OC)c(OC)c2)cc(OC)c1OC
0.7	230		COc1cc(/C=C/C(=O)OCCCN2CCN(CCCOC(=O)C3c4ccccc4-c4ccccc43)CC2)cc(OC)c1OC
0.8	370		COc1cc(/C=C/C(=O)OCCCN2CCN(CCCOC(=O)/C=C/c3cc(OC)c(OC)c(OC)c3)CC2)cc(OC)c1OC
0.9	600		COc1cc(/C=C/C(=O)OCCCN(C)CCCOC(=O)c2cc(OC)c(OC)c(OC)c2)cc(OC)c1OC
0.86	3100		COc1cc(/C=C/C(=O)OCCN(C)CCOC(=O)c2cc(OC)c(OC)c(OC)c2)cc(OC)c1OC
1	500		COc1cc(/C=C/C(=O)OCCCNCCCOC(=O)c2cc(OC)c(OC)c(OC)c2)cc(OC)c1OC
0.86	3700		COc1cc(/C=C/C(=O)OCCN(C)CCOC(=O)c2ccccc2)cc(OC)c1OC
0.78	180		COc1cc(/C=C/C(=O)OCCCN(C)CCCOC(=O)c2c3ccccc3cc3ccccc23)cc(OC)c1OC
0.74	210		COc1cc(/C=C/C(=O)OCCCNCCCOC(=O)c2c3ccccc3cc3ccccc23)cc(OC)c1OC
0.8	6400		COc1cc(/C=C/C(=O)OCCN(C)CCOC(=O)c2ccc(OC)c(OC)c2OC)cc(OC)c1OC
0.9	4200		COc1cc(/C=C/C(=O)OCCOCCN(C)CCOCCOC(=O)c2cc(OC)c(OC)c(OC)c2)cc(OC)c1OC
1	7000		COc1cc(/C=C/C(=O)OCCOCCNCCOCCOC(=O)c2cc(OC)c(OC)c(OC)c2)cc(OC)c1OC
0.6	2000		COc1cc(/C=C/C(=O)OCCCCCCN(C)CCCCCCOC(=O)c2cc(OC)c(OC)c(OC)c2)cc(OC)c1OC
0.55	1000		COc1cc(/C=C/C(=O)OCCCCCCCN(C)CCCCCCCOC(=O)c2cc(OC)c(OC)c(OC)c2)cc(OC)c1OC
0.84	800		COc1cc(/C=C/C(=O)OCCCCCN(C)CCCCCOC(=O)c2cc(OC)c(OC)c(OC)c2)cc(OC)c1OC
0.61	380		COc1cc(/C=C/C(=O)OCCCN2CCN(CCCOC(=O)c3cc(OC)c(OC)c(OC)c3)CC2)cc(OC)c1OC
0.9	160		COc1cc(/C=C/C(=O)OCCCN2CCN(CCCOC(=O)c3c4ccccc4cc4ccccc34)CC2)cc(OC)c1OC
